Compound activity: PubChem BioAssay, Johns Hopkins Ion Channel Center
Only some compounds are listed: those with a hit (about 3.5% of all), similar ones and a draw of the others.
MrgX1 agonist: agonists of human MrgX1 receptor. 0.44% of 310,000 active. B-score at 10 µM. AID 588627. MrgX1-HEK293 cells, Fluo-4 calcium fluorescence, agonist mode; active compounds read high;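 active means calcium response B-score plate-corrected fluorescence ratio at least 3 library SD, with starting fluorescence B-score inside 5 SD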
Target sequence (Q96LB2 whole entry, looked up): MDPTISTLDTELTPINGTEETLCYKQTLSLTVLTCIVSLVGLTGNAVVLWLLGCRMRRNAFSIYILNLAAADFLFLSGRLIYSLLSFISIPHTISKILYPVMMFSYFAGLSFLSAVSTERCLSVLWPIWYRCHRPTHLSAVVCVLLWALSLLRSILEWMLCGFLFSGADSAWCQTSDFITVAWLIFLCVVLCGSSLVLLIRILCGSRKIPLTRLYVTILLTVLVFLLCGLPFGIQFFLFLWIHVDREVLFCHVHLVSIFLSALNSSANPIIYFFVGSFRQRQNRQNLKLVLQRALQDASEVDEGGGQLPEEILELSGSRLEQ
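Test system: HEK293 cells stably expressing human MrgX1 receptor; Input: fifteen thousand cells per well; Dosing: compound delivered in addition one of three; Schedule: overnight seeding, then 1 h dark dye loading; Technique: Fluo-4 NW calcium fluorescence; Measure: B-scored fluorescence response ratio; Controls: positive and negative controls per plate.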
MrgX1 antag: antagonists of human MrgX1 receptor. Q96LB2. MRGX1-HEK293 calcium flux, Fluo-4, BAM8-22 antagonism; active compounds read low. B-score at 10 µM. 1.3% of 310,000 active. AID 588676;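 active means calcium-response B-score plate-corrected more than 3 library SD below zero, starting fluorescence within 5 deviations, no agonist response on first addition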;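 further: peak minus trough fluorescence over baseline after final BAM8-22 challenge near maximal dose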
MrgX1 allo act: allosterically activates human MrgX1 receptor signaling. Q96LB2. MrgX1-HEK293, Fluo-4 calcium flux, FDSS; active compounds read high. B-score at 10 µM. 0.63% of 310,000 active. AID 588675;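 active means plate-corrected calcium response at least 3 library SD above typical, normal starting fluorescence, not activating the receptor alone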;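 further: compound read alongside a low EC10 to EC30 dose of BAM8-22 agonist; peak minus trough fluorescence over baseline measured at the second addition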
RGS4 pot: RGS4 potentiation or activation; B-score at 10 µM; HEK293 M3R/inducible RGS4, carbachol calcium flux Fluo4; active compounds read low; 0.92% of 310,000 active; AID 463111;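 active means B-score of the integrated calcium signal more than 4 SD below the library mean, with starting fluorescence not abnormally high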;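 further: negative B-score means reduced calcium response which marks RGS4 activation or potentiation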
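test system = M3R-expressing HEK293 line, RGS4 induced by doxycycline | probe or stimulus = carbachol at ECmax as muscarinic agonist stimulus | timing = dye loading 30 min 37 °C, buffer rest 30 min RT | signal = calcium dye Fluo4 fluorescence | evaluation = B score from integrated fluorescence ratio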
RGS4 block: human RGS4 inhibition; HEK293 M3R/RGS4 inducible, Fluo-4 calcium flux; active compounds read high; triggered by carbachol at its EC20; B-score at 10 µM; 0.45% of 310,000 active;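 active means B-score, a plate-corrected calcium signal, over three deviations above library mean, with baseline fluorescence within five deviations of library mean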;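 further: RGS4 expression induced by doxycycline in cells with stable M3 receptor; B-score is computed from the integrated fluorescence ratio over baseline after carbachol; higher B-score means a larger calcium signal and so more RGS4 inhibition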
Target sequence (P49798 whole entry, looked up): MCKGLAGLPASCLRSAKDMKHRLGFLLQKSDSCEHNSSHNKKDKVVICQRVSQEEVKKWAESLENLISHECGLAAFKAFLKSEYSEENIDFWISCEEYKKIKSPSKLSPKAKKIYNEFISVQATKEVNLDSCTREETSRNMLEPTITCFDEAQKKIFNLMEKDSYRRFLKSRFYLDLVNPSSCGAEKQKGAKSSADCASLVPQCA
Of the large screens only hits and unclear results are named; the others gave an inactive call.

COc1ccc(-c2ccc(C3C(C#N)=C(N)Oc4n[nH]c(C)c43)o2)cc1 (stereo unspecified)	MrgX1 agonist 55
O=C(C1CCN(Cc2ccc(Cl)cc2)CC1)N1CCN(C(c2ccccc2)c2ccccc2)CC1	RGS4 pot -8.01
Fc1ccc(C2C3=C(Nc4ncnn42)c2ccccc2OC3c2ccncc2)cc1 (stereo unspecified)	none
COc1ccc(-c2nc(-c3cccs3)c(-c3cccs3)[nH]2)cc1OC	RGS4 pot -8
O=C(CN1CCc2ccccc2C1)Nc1ccccc1F	none
O=C1S/C(=C\c2ccc(N3CCOCC3)o2)C(=O)N1Cc1c(F)cccc1Cl	MrgX1 agonist 56
CCC1CCCCN1S(=O)(=O)c1ccc(C(=O)Nc2nnc(-c3cccs3)o2)cc1 (stereo unspecified)	MrgX1 agonist 65 (no result: RGS4 pot, RGS4 block)
Cc1cccc(C2NC(c3cccc(C)c3)C([N+](=O)[O-])C(C)(C)C2[N+](=O)[O-])c1 (stereo unspecified)	none
CCOC(=O)c1sc(=S)n(-c2ccccc2Cl)c1C	RGS4 pot -9.3
CC(C)On1c(SC(C)C)nc2ccccc2c1=O	none
FC(F)(F)c1nnc2n1N=C(c1cccs1)CS2	none
Cc1ccc(C(=O)c2c(C)oc3c2C(=O)C(=O)c2ccccc2-3)cc1	RGS4 pot -7.5
CCOc1ccc(N)c(SSc2cc(OCC)ccc2N)c1	MrgX1 agonist 28.8
Cc1cc(/C=C(\C#N)C(=O)N2CCCCC2)cc(C)c1O	none
Cc1cccc(CS(=O)(=O)c2nnc([C@H](Cc3ccccc3)NC(=O)OC(C)(C)C)o2)c1	none
Cc1cccc2nc3c(nc12)-c1ccccc1C3=O	none
COC(=O)/C=C1\OC(c2ccccc2)=CC1=O	RGS4 block 26
CN1CCN(CC#CCC(O)(c2ccccc2)C2CCCC2)CC1 (stereo unspecified)	RGS4 pot -7.55
Cc1ccc(S(=O)(=O)NCCC(=O)NCC(c2ccco2)N2CCCCC2)cc1C (stereo unspecified)	none
COc1ccc(OCCN2C(=O)c3ccccc3C2=O)c([N+](=O)[O-])c1	none
C=C(C)CNC(=O)C1CCC(=O)N(CCCc2ccccc2)C1 (stereo unspecified)	none
O=C(N/N=C/c1ccc2cccc(OCc3ccccc3)c2n1)c1ccc(Cl)cc1	RGS4 pot -9.9
CCC(=O)Nc1ccc(OCC2CCCO2)cc1 (stereo unspecified)	none
CCOC(=O)C1=NN(c2ccc(Cl)cc2)C(c2ccccc2)CC1=O (stereo unspecified)	MrgX1 antag -7.8
COC(=O)c1ccc(C23CC4(C2)[C@H](CN(C)[C@@H]4c2ccccc2)C3c2ccc(Cl)nc2)cc1 (stereo partly specified)	RGS4 pot -7.11
N#C/C(=C\c1cccnc1)c1ccccc1[N+](=O)[O-]	none
CCC(=O)Nc1cccc(C(=O)c2ccc(C)c(C)c2)c1	none
COc1ccc(/C=C2/N=C3CCCCCN3C2=O)cc1	none
Cc1ccc(-n2nc3c(=O)n(CC(=O)NCCCc4ccccc4)nc(C)c3c2C)cc1	none
CCCCOc1ccc2c(c1)/C(=C(\C(Cl)=C(Cl)Cl)[N+](=O)[O-])N2	MrgX1 agonist 34
CN(C)S(=O)(=O)N(CC(=O)Nc1ccc2ccccc2c1)c1ccccc1	none
O=C(Cc1ccc(Cl)cc1)Nc1ccc(C(=O)N2CCOCC2)cc1	none
COC(=O)c1ccc(N)c(N=CC2=C(O)CC(C)(C)CC2=O)c1	MrgX1 agonist 27
CCCCc1cc(=O)oc2cc(O)cc(O)c12	MrgX1 agonist 33
N#CCN1CCC(c2cc(-c3ccco3)n[nH]2)CC1	none
CCOc1ccc(N2CC(=O)Nc3ccccc3NCC2=O)cc1	MrgX1 antag -5.92
COc1ccc2c(c1)c1ncn(CCN3CCCC3)c(=O)c1n2C	none
O=C1NC(=S)S/C1=C\c1coc2ccccc2c1=O	MrgX1 allo act 7.61
O=C(N/N=C/c1ccc(OC(=O)c2ccccc2Cl)cc1)c1cc(O)cc(O)c1	RGS4 pot -7.6
Cc1nc2ccccc2c(=O)n1-c1cccc(NC(=O)c2cccs2)c1	none
CC1(C)CCCN(C(=O)c2ccc3c(c2NCCO)C(=O)c2ccccc2C3=O)C1	MrgX1 allo act 15
COc1ccccc1NS(=O)(=O)c1cc(C(=O)NCC(c2ccco2)N(C)C)ccc1C (stereo unspecified)	none
COc1cc(/C=N/OCC(=O)Nc2ccc(OC(F)F)cc2)ccc1OCc1ccccc1	RGS4 pot -7.03
Cn1c(=NC(=O)COc2ccccc2)sc2cccc(F)c21	none
Cc1cc(F)ccc1S(=O)(=O)N1CCCOC1CNC(=O)C(=O)NCc1ccncc1 (stereo unspecified)	none
CC(C)(C)c1ccc(C(=O)COC(=O)CN2C(=O)NC3(CCCC3)C2=O)cc1	none
O=c1cc(-c2ccc(O)c(O)c2)oc2cc(O)cc(O)c12	none
COCOc1ccc(-c2oc3c(C/C=C(\C)CCC=C(C)C)ccc(O)c3c(=O)c2OCOC)c(OCOC)c1	MrgX1 antag -6.9
COC(=O)[C@@]1(Cc2ccccc2)[C@H]2c3cc(C(=O)N4CCCC4)n(CCSCCO)c3C[C@H]2CN1C(=O)c1ccccc1	MrgX1 antag -5.2
CCN(CC)C(=O)c1sc2nc(-c3cccs3)cc(-c3cccs3)c2c1N	MrgX1 antag -7.2
O=C(NN1C(=O)c2ccccc2NC1c1ccoc1)c1ccc([N+](=O)[O-])cc1 (stereo unspecified)	MrgX1 antag -4.63
CCC(C(=O)N1CCN(Cc2ccc3c(c2)OCO3)CC1)n1c(=O)[nH]c2ccccc2c1=O (stereo unspecified)	none
O=C(CNC(=O)N1CC(=O)Nc2ccccc21)Nc1ccc(F)c(Cl)c1	none
O=C(CSc1nnc(COc2ccc(Cl)cc2)o1)NC1CCCCC1	none
N#C/C(=N/Nc1ccc(OC(F)(F)F)cc1)C(N)=S	none
COC(=O)c1ccc(-c2sc3nc(N4CCOCC4)c4c(c3c2N)CCCC4)o1	MrgX1 allo act 16.9, RGS4 pot -8.81
N#C/C(=C\c1ccc(Cl)cc1)c1nc(-c2ccco2)cs1	MrgX1 antag -6.2
O=C(Nc1ccccc1C(=O)O)c1ccc(CN2C(=O)c3ccccc3C2=O)cc1	none
Cc1ccc2nc(/C(C#N)=C/c3ccc(O)c(O)c3)[nH]c2c1	MrgX1 agonist 35
COC(=O)c1ccccc1NC(=O)CN1CCc2ccccc2C1	none
CN(C(=O)COC(=O)c1ccc(-c2ccc(O)cc2)cc1)C1CCS(=O)(=O)C1 (stereo unspecified)	none
Cn1nc(-c2ccccc2)c(C#N)c1Sc1cccc(Cl)c1	RGS4 pot -7.31
COc1ccccc1/C=C/C(=O)OCC(=O)NNC(=O)c1ccccc1	MrgX1 antag -5.2
